Calls of active or inactive are those of the source. The rule behind the calls is not given here.
How the values were obtained:
[1] = molecular target: T1, Antigen-presenting glycoprotein CD1d (Mus musculus) (UniProt P11609+P11610); test: Binding affinity to CD1d in C57BL/6 mouse splenocytes assessed as iNKT cell stimulating activity by measuring maximal induction of Th2-cytokine, IL-4 production at 1 uM incubated for 48 hrs by ELISA; assay type: cell-based
Outline: (§1)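 Spleens from female C57BL/6 mice passed through a 100 µM strainer, RBC-lysed (ammonium chloride/KHCO3/EDTA buffer, pH 7.2, 5 min, 4 °C), PBS-washed. Splenocytes at 1×10^5/well in RPMI 1640 with 10% FBS and 1% penicillin-streptomycin, exposed to glycolipid at three concentrations (0.01-1 µM) for 48 h at 37 °C. IFN-γ and IL-4 in supernatant measured by ELISA (pg/mL); α-GalCer positive control.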

[2] = molecular target: T1, Antigen-presenting glycoprotein CD1d (Mus musculus); test: Binding affinity to CD1d in C57BL/6 mouse splenocytes assessed as iNKT cell stimulating activity by measuring induction of Th2-cytokine, IL-4 production incubated for 48 hrs by ELISA; assay type: cell-based; outline: as §1
[3] = tested on: Mus musculus; test: Immunostimulatory activity in C57BL/6 mouse assessed as increase in IL-4 level in serum at 100 ug/kg, ip measured after 3 hrs by ELISA; assay type: functional, organism-based
Outline: (§2)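 Female C57BL/6 mice, 7-8 weeks, 25-28 g, SPF housing. Glycolipid 1 mg/mL DMSO stock diluted in PBS, given ip at 100 µg/kg. Serum taken at several time points after injection and IFN-γ and IL-4 measured by ELISA; 3 mice per group, each serum tested individually.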

[4] = tested on: Mus musculus; test: Immunostimulatory activity in C57BL/6 mouse assessed as increase in IFN-gamma level in serum at 100 ug/kg, ip measured after 6 to 24 hrs by ELISA; assay type: functional, organism-based; outline: as §2
[5] = molecular target: T1, Antigen-presenting glycoprotein CD1d (Mus musculus); test: Binding affinity to CD1d in C57BL/6 mouse splenocytes assessed as iNKT cell stimulating activity by measuring induction of Th1-cytokine, IFN-gamma production incubated for 48 hrs by ELISA; assay type: cell-based; outline: as §1
[6] = tested on: Splenocyte; test: Cytotoxicity against C57BL/6 mouse splenocytes assessed as reduction in cell viability at 0.01 to 1 uM incubated for 48 hrs by MTT assay; assay type: cell-based
Outline: (§3)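 Female C57BL/6 splenocytes, strained and RBC-lysed, plated at 1×10^5/well in RPMI 1640 with 10% FBS and 1% penicillin-streptomycin, treated 48 h at 37 °C at 1, 0.1 and 0.01 µM. MTT (5 mg/mL) added for 4 h, formazan dissolved in DMSO, OD read at 570 nm. Viability given as % of medium-only control cells.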

[7] = tested on: Mus musculus; test: Immunostimulatory activity in C57BL/6 mouse assessed as IFN-gamma level in serum at 100 ug/kg, ip measured after 24 hrs by ELISA; assay type: functional; outline: as §2
[8] = tested on: Mus musculus; test: Immunostimulatory activity in C57BL/6 mouse assessed as induction of Th1 cytokine-biased response by measuring IFN-gamma/IL-6 ratio at 100 ug/kg, ip measured after 24 hrs by ELISA; assay type: functional; conditions: in the assay text read “IFN-gamma/IL-4 ratio” for “IFN-gamma/IL-6 ratio”
Outline: (§4)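 Female C57BL/6 mice given glycolipid ip at 100 µg/kg (DMSO stock diluted in PBS). Serum IFN-γ and IL-4 measured by ELISA at several time points up to 24 h, 3 mice per group tested individually. Th1 bias expressed as IFN-γ/IL-4 ratio and as area-under-curve ratio of IFN-γ/IL-4 release.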

[9] = tested on: Splenocyte; test: Induction of cell proliferation in C57BL/6 mouse splenocytes incubated for 48 hrs by MTT assay; assay type: functional, cell-based; outline: as §3
[10] = molecular target: T1, Antigen-presenting glycoprotein CD1d (Mus musculus); test: Binding affinity to CD1d in C57BL/6 mouse splenocytes assessed as iNKT-cell stimulating activity by measuring IFN-gamma/IL-4 ratio at 0.01 uM incubated for 48 hrs by ELISA; assay type: cell-based; conditions: in the assay text read “IFN-gamma/IL-4 ratio” for “IFN-gamma/IL-6 ratio”
Outline: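 Splenocytes prepared and cultured as for the cytokine assay (1×10^5/well, RPMI 1640 with 10% FBS, 48 h, 37 °C). IFN-γ and IL-4 determined by ELISA at 0.01 µM glycolipid and expressed as the relative proportion (IFN-γ/IL-4 ratio).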

[11] = tested on: Splenocyte; test: Induction of cell proliferation in C57BL/6 mouse splenocytes at 1 uM incubated for 48 hrs by MTT assay; assay type: functional, cell-based; outline: as §3
[12] = molecular target: T1, Antigen-presenting glycoprotein CD1d (Mus musculus); test: Binding affinity to CD1d in C57BL/6 mouse splenocytes assessed as iNKT cell stimulating activity by measuring maximal induction of Th1-cytokine, IFN-gamma production at 1 uM incubated for 48 hrs by ELISA; assay type: cell-based; outline: as §1
[13] = tested on: Mus musculus; test: Immunostimulatory activity in C57BL/6 mouse assessed as induction of Th1 cytokine-biased response by measuring AUC ratio of IFN-gamma/IL-4 cytokine release at 100 ug/kg, ip measured after 24 hrs by ELISA; assay type: functional; outline: as §4
[14] = tested on: Mus musculus; test: Immunostimulatory activity in C57BL/6 mouse assessed as increase in IL-4 level in serum at 100 ug/kg, ip measured after 6 hrs by ELISA; assay type: functional, organism-based; outline: as §2
[15] = tested on: Mus musculus; test: Immunostimulatory activity in C57BL/6 mouse assessed as induction of Th1 cytokine-biased response by measuring IFN-gamma/IL-4 ratio at 100 ug/kg, ip measured after 24 hrs by ELISA

SMILES	Activity [1]	Activity [2]	Activity [3]	Activity [4]	Activity [5]	Activity [6]	Activity [7]	Ratio [8]	Activity [9]	Ratio [10]	Activity [11]	Activity [12]	Ratio [13]	Activity [14]	Ratio [15]
CCCCCCCCCCCCCCCCCCCCCCCCCC(=O)N[C@@H](CO[C@H]1O[C@H](Cn2cc(C(=O)N[C@@H](CO)C(=O)OC)nn2)[C@H](O)[C@H](O)[C@H]1O)[C@H](O)[C@H](O)CCCCCCCCCCCCCC	Active	Dose-dependent effect	Active	Active	Dose-dependent effect	Non-Toxic	4755 pg/mL	1.8	Dose-dependent effect	1.7	Active	Active	–	–	–
CCCCCCCCCCCCCCCCCCCCCCCCCC(=O)N[C@@H](CO[C@H]1O[C@H](Cn2cc(C(=O)N[C@@H](CCCCN)C(=O)OC)nn2)[C@H](O)[C@H](O)[C@H]1O)[C@H](O)[C@H](O)CCCCCCCCCCCCCC	Active	Dose-dependent effect	–	–	Dose-dependent effect	Non-Toxic	3886 pg/mL	–	Dose-dependent effect	4.9	Active	Active	23.6	Active	5.6
CCCCCCCCCCCCCCCCCCCCCCCCCC(=O)N[C@@H](CO[C@H]1O[C@H](Cn2cc(C(=O)NCC(=O)OC)nn2)[C@H](O)[C@H](O)[C@H]1O)[C@H](O)[C@H](O)CCCCCCCCCCCCCC	Active	Dose-dependent effect	Active	Active	Dose-dependent effect	Non-Toxic	Active	–	Dose-dependent effect	2.1	Active	Active	–	–	–
CCCCCCCCCCCCCCCCCCCCCCCCCC(=O)N[C@@H](CO[C@H]1O[C@H](CO)[C@H](O)[C@H](O)[C@H]1O)[C@H](O)[C@H](O)CCCCCCCCCCCCCC [RGI-7000]	Active	Dose-dependent effect	Active	Active	Dose-dependent effect	–	2925 pg/mL	2.5	–	–	–	Active	13.2	–	–
CCCCCCCCCCCCCCCCCCCCCCCCCC(=O)N[C@@H](CO[C@H]1O[C@H](Cn2cc(C(=O)N[C@@H](Cc3ccccc3)C(=O)OC)nn2)[C@H](O)[C@H](O)[C@H]1O)[C@H](O)[C@H](O)CCCCCCCCCCCCCC	Active	Dose-dependent effect	Active	Active	Dose-dependent effect	Non-Toxic	Active	–	Dose-dependent effect	3.3	Active	Active	–	–	–

From ChEMBL document CHEMBL4609997, “Synthesis and biological activities of amino acids functionalized α-GalCer analogues” (Bioorg Med Chem, 2020)
